≈ marks a conversion by molar mass, not a printed value. Calls of active or inactive are those of the source. No cut-off for these calls is given here.
How the values were obtained:
[1] = Cmin in cage fluid of Albino guiena pig at 50 mg/kg, ip after 12 hrs; assay type: ADME, organism-based, Cavia porcellus; set-up: dose 50 mg/kg, route intraperitoneal; settings: guinea pig, read-out: Cmin
Method in brief: (§1)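 Noninfected male albino guinea pigs (550–600 g) carrying subcutaneous Teflon cages, verified sterile, received one intraperitoneal dose. Cage fluid was aspirated at 1–24 h, two cages per animal, three animals per dose, centrifuged and stored at −20°C. Levels were read by agar diffusion bioassay (S. aureus ATCC 29213; standards in 31% guinea pig serum; limit 1.25 µg/ml). Per-animal parameters are given as mean ± SD; Cmin is the 12 h trough.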

[2] = system: Staphylococcus aureus; assay: Antibacterial activity against methicillin-resistant Staphylococcus aureus ATCC 43300 infected in Albino guiena pig assessed as no. of culture-negative cage fluid samples at 25 mg/kg measured on day 4 postinfection; assay type: functional
Method in brief: (§2)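 Same guinea pig cage infection and intraperitoneal 4-day, twice-daily regimen. Cage fluid cultured on day 4 and day 10. Result is the number of cage fluid samples without detectable MRSA growth over the total cages per group.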

[3] = system: Staphylococcus aureus; assay: Antibacterial activity against methicillin-resistant Staphylococcus aureus ATCC 43300 infected in Albino guiena pig assessed as decrease in planktonic bacterial counts in cage fluid at 25 mg/kg measured on day 4 postinfection; assay type: functional
Method in brief: (§3)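 Guinea pig subcutaneous cage model infected with 2 × 10^4 CFU MRSA. Intraperitoneal dosing every 12 h for 4 days, starting day 1. Cage-fluid CFU counted on day 1, day 4 (before last dose) and day 10. Δlog10 CFU/ml is day 4 or day 10 minus day 1. Quantification limit 1,000 CFU/ml; negatives set to 3 log10. Median and IQR.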

[4] = Tmax in cage fluid of Albino guiena pig at 25 mg/kg, ip; assay type: ADME, organism-based, Cavia porcellus; set-up: dose 25 mg/kg, route intraperitoneal; settings: guinea pig; method in brief: as §1
[5] = Cmax in cage fluid of Albino guiena pig at 75 mg/kg, ip after 3 hrs; assay type: ADME, organism-based, Cavia porcellus, Interstitial fluid; set-up: dose 75 mg/kg, route intraperitoneal; settings: guinea pig; method in brief: as §1
[6] = Tmax in cage fluid of Albino guiena pig at 75 mg/kg, ip; assay type: ADME, organism-based, Cavia porcellus; set-up: dose 75 mg/kg, route intraperitoneal; settings: guinea pig; method in brief: as §1
[7] = system: Staphylococcus aureus; assay: Antibacterial activity against methicillin-resistant Staphylococcus aureus ATCC 43300 by macrodilution method; assay type: functional
Method in brief: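 Broth macrodilution MIC in Mueller-Hinton broth per CLSI. Inoculum 1 × 10^5 to 5 × 10^5 CFU/ml. Ten twofold drug dilutions, 18 h at 37°C without shaking. MIC is the lowest concentration with no visible growth. Triplicate.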

[8] = system: Staphylococcus aureus; assay: Antibacterial activity against methicillin-resistant Staphylococcus aureus ATCC 43300 infected in Albino guiena pig assessed as no. of culture-negative cage fluid samples at 50 mg/kg measured on day 10 postinfection; assay type: functional; method in brief: as §2
[9] = AUC (0 to 24 hrs) in cage fluid of Albino guiena pig at 75 mg/kg, ip; assay type: ADME, organism-based, Cavia porcellus; set-up: time < 24 hr, dose 75 mg/kg, route intraperitoneal; settings: guinea pig
[10] = system: Staphylococcus aureus; assay: Antibacterial activity against methicillin-resistant Staphylococcus aureus ATCC 43300 infected in Albino guiena pig assessed as decrease in planktonic bacterial counts in cage fluid at 75 mg/kg after measured on day 10 postinfection; assay type: functional; method in brief: as §3
[11] = AUC (0 to 24 hrs) in cage fluid of Albino guiena pig at 50 mg/kg, ip; assay type: ADME, organism-based, Cavia porcellus; set-up: time < 24 hr, dose 50 mg/kg, route intraperitoneal; settings: guinea pig
[12] = system: Staphylococcus aureus; assay: Antibacterial activity against methicillin-resistant Staphylococcus aureus ATCC 43300 infected in Albino guiena pig assessed as decrease in planktonic bacterial counts in cage fluid at 50 mg/kg measured on day 4 postinfection; assay type: functional; method in brief: as §3
[13] = system: Staphylococcus aureus; assay: Antibacterial activity against methicillin-resistant Staphylococcus aureus ATCC 43300 infected in Albino guiena pig assessed as no. of culture-negative cage fluid samples at 50 mg/kg measured on day 4 postinfection; assay type: functional; method in brief: as §2
[14] = Half life in cage fluid of Albino guiena pig at 50 mg/kg, ip; settings: guinea pig
[15] = system: Staphylococcus aureus; assay: Antibacterial activity against methicillin-resistant Staphylococcus aureus ATCC 43300 during logarithmic growth phase by macrodilution method; assay type: functional
[16] = system: Staphylococcus aureus; assay: Antibacterial activity against methicillin-resistant Staphylococcus aureus ATCC 43300 infected in Albino guiena pig assessed as no. of culture-negative cage fluid samples at 25 mg/kg measured on day 10 postinfection; assay type: functional; method in brief: as §2
[17] = system: Staphylococcus aureus; assay: Antibacterial activity against methicillin-resistant Staphylococcus aureus ATCC 43300 infected in Albino guiena pig assessed as cure rate at 75 mg/kg measured on day 4 postinfection; assay type: functional, organism-based; set-up: dose 75 mg/kg
Method in brief: (§4)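 Male albino guinea pigs, 550–600 g, with four subcutaneous perforated Teflon cages each. Cages infected with 2 × 10^4 CFU MRSA. Intraperitoneal treatment from 24 h post-infection, every 12 h for 4 days (8 doses), ≥3 animals per group. Explanted cages incubated in TSB at 37°C for 48 h, then plated. Cure is the share of cages without MRSA growth.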

[18] = Cmin in cage fluid of Albino guiena pig at 25 mg/kg, ip after 12 hrs; assay type: ADME, organism-based, Cavia porcellus; set-up: dose 25 mg/kg, route intraperitoneal; settings: guinea pig, read-out: Cmin; method in brief: as §1
[19] = Half life in cage fluid of Albino guiena pig at 75 mg/kg, ip; settings: guinea pig
[20] = system: Staphylococcus aureus; assay: Antibacterial activity against methicillin-resistant Staphylococcus aureus ATCC 43300 during stationary growth phase by macrodilution method; assay type: functional
[21] = system: Staphylococcus aureus; assay: Antibacterial activity against methicillin-resistant Staphylococcus aureus ATCC 43300 infected in Albino guiena pig assessed as decrease in planktonic bacterial counts in cage fluid at 75 mg/kg measured on day 4 postinfection; assay type: functional; method in brief: as §3
[22] = system: Staphylococcus aureus; assay: Antibacterial activity against methicillin-resistant Staphylococcus aureus ATCC 43300 infected in Albino guiena pig assessed as no. of culture-negative cage fluid samples at 75 mg/kg measured on day 10 postinfection; assay type: functional; method in brief: as §2
[23] = system: Staphylococcus aureus; assay: Antibacterial activity against methicillin-resistant Staphylococcus aureus ATCC 43300 infected in Albino guiena pig assessed as cure rate at 50 mg/kg measured on day 4 postinfection; assay type: functional, organism-based; set-up: dose 50 mg/kg; method in brief: as §4
[24] = Cmin in cage fluid of Albino guiena pig at 75 mg/kg, ip after 12 hrs; assay type: ADME, organism-based, Cavia porcellus; set-up: dose 75 mg/kg, route intraperitoneal; settings: guinea pig, read-out: Cmin; method in brief: as §1
[25] = AUC (0 to 24 hrs) in cage fluid of Albino guiena pig at 25 mg/kg, ip; assay type: ADME, organism-based, Cavia porcellus; set-up: time < 24 hr, dose 25 mg/kg, route intraperitoneal; settings: guinea pig
[26] = system: Staphylococcus aureus; assay: Antibacterial activity against 1 x10'6 to 5 x10^6 CFU/ml methicillin-resistant Staphylococcus aureus ATCC 43300 assessed as effect on bacterial count at MIC after 24 hrs by time kill study; assay type: functional, organism-based
Method in brief: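 MRSA inoculum of 1 × 10^6 to 5 × 10^6 CFU/ml in 10 ml Mueller-Hinton broth. Drug at 1× and 4× MIC; drug-free growth control. Incubated at 37°C. Aliquots plated on Mueller-Hinton agar at 0, 6 and 24 h. Quantification limit 200 CFU/ml. Mean log10 CFU/ml reduction ± SD.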

[27] = system: Staphylococcus aureus; assay: Antibacterial activity against methicillin-resistant Staphylococcus aureus ATCC 43300 infected in Albino guiena pig assessed as cure rate at 25 mg/kg measured on day 10 postinfection; assay type: functional, organism-based; set-up: dose 25 mg/kg; method in brief: as §4
[28] = system: Staphylococcus aureus; assay: Antibacterial activity against methicillin-resistant Staphylococcus aureus ATCC 43300 infected in Albino guiena pig assessed as no. of culture-negative cage fluid samples at 75 mg/kg measured on day 4 postinfection; assay type: functional; method in brief: as §2
[29] = Tmax in cage fluid of Albino guiena pig at 50 mg/kg, ip; assay type: ADME, organism-based, Cavia porcellus; set-up: dose 50 mg/kg, route intraperitoneal; settings: guinea pig; method in brief: as §1
[30] = Half life in cage fluid of Albino guiena pig at 25 mg/kg, ip; settings: guinea pig
[31] = system: Staphylococcus aureus; assay: Antibacterial activity against methicillin-resistant Staphylococcus aureus ATCC 43300 infected in Albino guiena pig assessed as decrease in planktonic bacterial counts in cage fluid at 50 mg/kg after measured on day 10 postinfection; assay type: functional; method in brief: as §3
[32] = Cmax in cage fluid of Albino guiena pig at 50 mg/kg, ip after 3 hrs; assay type: ADME, organism-based, Cavia porcellus, Interstitial fluid; set-up: dose 50 mg/kg, route intraperitoneal; settings: guinea pig; method in brief: as §1
[33] = system: Staphylococcus aureus; assay: Antibacterial activity against methicillin-resistant Staphylococcus aureus ATCC 43300 infected in Albino guiena pig assessed as inhibition of bacterial growth in cage fluid at 75 mg/kg measured on day 10 postinfection compared to the bacterial growth on day 1; assay type: functional, organism-based; set-up: dose 75 mg/kg; method in brief: as §3
[34] = Cmax in cage fluid of Albino guiena pig at 25 mg/kg, ip after 3 hrs; assay type: ADME, organism-based, Cavia porcellus, Interstitial fluid; set-up: dose 25 mg/kg, route intraperitoneal; settings: guinea pig; method in brief: as §1

CC(=O)NC[C@H]1CN(c2ccc(N3CCOCC3)c(F)c2)C(=O)O1 [LINEZOLID]
concentration at 12 h [1]: 3700 ng/mL
Activity [2]: 8%
log10CFU/ml [3]: 4.5
Tmax [4]: 3 h
Cmax [5]: 18100 ng/mL
Tmax [6]: 2.8 h
MIC [7]: 2.5 µg/mL (≈ 7.41 µM)
Activity [8]: 0%
AUC(0-t) at 24 h [9]: 126 µg·h/mL
log10CFU/ml [10]: 4.5
AUC(0-t) at 24 h [11]: 119 µg·h/mL
log10CFU/ml [12]: 5.1
Activity [13]: 17%
half-life [14]: 3.5 h
MBC [15]: > 20 µg/mL
Activity [16]: 0%
Activity [17]: inactive
concentration at 12 h [18]: 3000 ng/mL
half-life [19]: 2.6 h
MBC [20]: > 20 µg/mL
log10CFU/ml [21]: 4.6
Activity [22]: 17%
Activity [23]: inactive
concentration at 12 h [24]: 2500 ng/mL
AUC(0-t) at 24 h [25]: 87.8 µg·h/mL
Activity [26]: inactive
Activity [27]: inactive
Activity [28]: 25%
Tmax [29]: 3.3 h
half-life [30]: 6.8 h
log10CFU/ml [31]: 7.1
Cmax [32]: 12700 ng/mL
Activity [33]: Active
Cmax [34]: 6800 ng/mL

Source: ChEMBL document CHEMBL1629645 (Antimicrob Agents Chemother, 2009)
